Source: ChEMBL document CHEMBL4219038, “1-Thiazol-2-yl-N-3-methyl-1H-pyrozole-5-carboxylic acid derivatives as antitumor agents” (Bioorg Med Chem Lett, 2017)
pEC50, pIC50: −log10 of the molar value. In brackets after ≈: the same amount, converted by molar mass. Activity calls are given as the source filed them. The rule behind the calls is not given here.

Columns and labels:
[1] = Plasma concentration (7 hrs) in J:Nu mouse at 10 mg/kg, po qd for 7 days measured on day 1; format: ADME, organism-based
Procedure, shortened: (§1)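 J:Nu female mice, N = 4 per group, dosed orally once daily at 10, 30 or 60 mg/kg in 5% NMP, 10% PEG-400, 15% Solutol, 70% D5W. Blood was sampled every other day, alternating Cmax and predose draws. Plasma concentration was taken 7 h after dosing.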

[2] = AUC (0 to infinity) in iv dosed mouse; format: ADME, organism-based; design: time infinity, route intravenous; details: in vivo
[3] = Cmax in J:Nu mouse plasma at 10 mg/kg, po qd for 7 days; format: ADME, organism-based; design: dose 10 mg/kg, route oral
Procedure, shortened: (§2)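 J:Nu female mice, N = 4 per group, dosed orally once daily at 10, 30 or 60 mpk in 5% NMP, 10% PEG-400, 15% Solutol, 70% D5W. The 30 and 60 mpk groups were raised to 90 and 120 mpk from day 8 to 13.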

[4] = AUC (0 to infinity) in mouse at 10 mg/kg; format: ADME, organism-based; design: dose 10 mg/kg, time infinity; details: in vivo
[5] = Kinetic solubility of the compound in PBS buffer at pH 7.4; format: physicochemical; details: read-out: Kinetic_solubility
Procedure, shortened: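 Kinetic solubility measured in PBS buffer, pH 7.4.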

[6] = Cmax in mouse at 100 mg/kg; format: ADME, organism-based; design: dose 100 mg/kg; details: in vivo
BJAB [7] = assay: Antiproliferative activity against human BJAB cells after 4 days; format: functional, cell-based; details: Homo sapiens, BJAB, 96 h; read-out: EC50
[8] = Half life in iv dosed mouse; format: ADME, organism-based; details: in vivo
[9] = AUC (0 to infinity) in J:Nu mouse plasma at 30 mg/kg, po qd for 7 days followed by 90 mg/kg, po qd for 5 days from day 8 to 13; format: ADME, organism-based; design: dose 30 mg/kg, route oral, time infinity; procedure, shortened: as §2
[10] = Cmax in po dosed mouse; format: ADME, organism-based; design: route oral; details: in vivo
Mus musculus [11] = assay: Toxicity in J:Nu mouse assessed as organ damage at 60 mg/kg, po qd for 7 days followed by 120 mg/kg, po qd for 5 days from day 8 to 13 measured 48 hrs after post last dose by pathology analysis; format: organism-based; details: in vivo
Procedure, shortened: (§3)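 In J:Nu female mice (N = 4 per group), dosing was oral once daily at 30 or 60 mg/kg in 5% NMP/10% PEG-400/15% Solutol/70% D5W for 7 days. Doses were then raised to 90 or 120 mg/kg respectively on days 8–13. Clinical signs and body weights were recorded daily. Gross pathology, with spleen and liver weights, was done 48 h after the last dose.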

SU-DHL10 = assay: Antiproliferative activity against human SU-DHL10 cells; format: functional, cell-based
BJAB [12] = assay: Induction of apoptosis in human BJAB cells by high content cell imaging studies; format: functional, cell-based
[13] = Cmax in mouse at 2.5 mg/kg; format: ADME, organism-based; design: dose 2.5 mg/kg; details: in vivo
[14] = Cmax in J:Nu mouse plasma at 60 mg/kg, po qd for 7 days followed by 120 mg/kg, po qd for 5 days from day 8 to 13; format: ADME, organism-based; design: dose 60 mg/kg, route oral; procedure, shortened: as §2
Daudi = assay: Antiproliferative activity against human Daudi cells; format: functional, cell-based
[15] = Protein binding in mouse plasma; format: ADME, cell-free; details: read-out: PPB (converted)
[16] = Dose normalized Cmax in J:Nu mouse plasma at 10 mg/kg, po qd for 7 days; format: ADME, organism-based; details: in vivo, 168 h; procedure, shortened: as §2
[17] = MRT in mouse at 100 mg/kg, po; format: ADME, organism-based; details: in vivo
[18] = Plasma concentration (7 hrs) in J:Nu mouse at 60 mg/kg, po qd for 7 days measured on day 1; format: ADME, organism-based; procedure, shortened: as §1
[19] = AUC (0 to infinity) in mouse at 100 mg/kg; format: ADME, organism-based; design: dose 100 mg/kg, time infinity; details: in vivo
HCT-116 = assay: Cell cycle arrest in human HCT116 cells assessed as reduction in cell levels at S-phase at 0.001 to 10 uM after 24 hrs EdU-staining based high content imaging analysis; format: functional
Procedure, shortened: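 HCT-116 cells plated on poly-lysine-coated plates overnight, then treated 24 h with compound (DMSO stock diluted into McCoy's medium with 10% FBS). EdU labelling of newly synthesized DNA, 4% formaldehyde fixation, then high-content imaging in three fluorescent channels for total cell count, DNA content and S-phase cells. Means of three biological replicates, SEM.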

Mus musculus [20] = assay: Toxicity in J:Nu mouse assessed as induction of changes in critical clinical parameters at 60 mg/kg, po qd for 7 days followed by 120 mg/kg, po qd for 5 days from day 8 to 13; format: organism-based; details: in vivo; procedure, shortened: as §3
[21] = AUC (0 to infinity) in po dosed mouse; format: ADME, organism-based; design: route oral, time infinity; details: in vivo
[22] = Antiproliferative activity against human TC71 cells; format: functional, cell-based; details: TC-71
Mus musculus [23] = assay: Ratio of AUC (0 to infinity) in mouse at 2.5 mg/kg, po to Cmax in mouse at 10 mg/kg, po; format: ADME, organism-based; details: in vivo
Mus musculus [24] = assay: Toxicity in J:Nu mouse assessed as induction of changes in critical clinical parameters at 30 mg/kg, po qd for 7 days followed by 90 mg/kg, po qd for 5 days from day 8 to 13; format: organism-based; details: in vivo; procedure, shortened: as §3
[25] = Antiproliferative activity against human […] cells; format: functional, cell-based

**Q.** With `Cc1nn(-c2nc(-c3ccc(Cl)c(Cl)c3)c(SC(C)C)s2)c(C(=O)O)c1-c1cc(Cl)cc(Cl)c1` as the compound, how does the concentration at 7 h [1] read?
**A.** Its concentration at 7 h is 19700 ng/mL.

**Q.** What about the AUC(0-inf) [2] of the same compound?
**A.** The AUC(0-inf) was 10.7 µg·h/mL.

**Q.** And the Cmax [3]?
**A.** The Cmax was 29000 ng/mL.

**Q.** What about the AUC(0-inf) [4] of the same compound?
**A.** Its AUC(0-inf) is 257 µg·h/mL.

**Q.** What about the solubility kinetic [5] of the same compound?
**A.** Its solubility kinetic is 40.2 µM (≈ 23 µg/mL).

**Q.** What about the Cmax [6] of the same compound?
**A.** The Cmax was 131000 ng/mL.

**Q.** What about the pEC50 (BJAB [7]) of the same compound?
**A.** Its pEC50 is 6.26.

**Q.** And the half-life [8]?
**A.** The half-life was 8 h.

**Q.** What about the AUC(0-inf) [9] of the same compound?
**A.** Its AUC(0-inf) is 1490 µg·h/mL.

**Q.** What about the Cmax [10] of the same compound?
**A.** Its Cmax is 1320 ng/mL.

**Q.** And the Activity (Mus musculus [11])?
**A.** The Activity was “Non-Toxic”.

**Q.** What about the pIC50 (SU-DHL10) of the same compound?
**A.** The pIC50 was 6.37.

**Q.** What about the Activity (BJAB [12]) of the same compound?
**A.** The Activity was “Active”.

**Q.** And the Cmax [13]?
**A.** Its Cmax is 1320 ng/mL.

**Q.** And the Cmax [14]?
**A.** Its Cmax is 128000 ng/mL.

**Q.** And the pIC50 (Daudi)?
**A.** Its pIC50 is 6.42.

**Q.** What about the fraction unbound [15] of the same compound?
**A.** Its fraction unbound is 0.008.

**Q.** And the Cmax/dose [16]?
**A.** The Cmax/dose was 2897.9 ng/mL.

**Q.** What about the MRT [17] of the same compound?
**A.** Its MRT is 14.3 h.

**Q.** And the concentration at 7 h [18]?
**A.** Its concentration at 7 h is 88800 ng/mL.

**Q.** What about the AUC(0-inf) [19] of the same compound?
**A.** The AUC(0-inf) was 2120 µg·h/mL.

**Q.** And the Activity (HCT-116)?
**A.** The Activity was “Active”.

**Q.** And the Activity (Mus musculus [20])?
**A.** Its Activity is “Non-Toxic”.

**Q.** And the AUC(0-inf) [21]?
**A.** Its AUC(0-inf) is 25.8 µg·h/mL.

**Q.** And the pIC50 [22]?
**A.** Its pIC50 is 6.54.

**Q.** What about the Ratio (Mus musculus [23]) of the same compound?
**A.** The Ratio was 10.

**Q.** What about the Activity (Mus musculus [24]) of the same compound?
**A.** Its Activity is “Non-Toxic”.

**Q.** And the pIC50 [25]?
**A.** The pIC50 was 5.80.
